Results from ChEMBL document CHEMBL5678815 (Clin Cancer Res, 2017).

Legend:
[1] = biological target: Activin receptor type-1-like (Homo sapiens) (UniProt P37023); test: Inhibition of human ACVRL1 assessed as remaining activity at 1 uM by ATP-competition binding assay relative to control
In short: (§1)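 KINOMEscan ATP-site-dependent competition binding panel of 395 human kinases, with compound tested at 1 μM. Binding is reported as remaining signal relative to control.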

[2] = biological target: RAC-beta serine/threonine-protein kinase (Homo sapiens) (UniProt P31751); test: Inhibition of human AKT2 assessed as remaining activity at 1 uM by ATP-competition binding assay relative to control; in short: as §1
RAC-beta serine/threonine-protein kinase (Homo sapiens), sequence (P31751 whole entry): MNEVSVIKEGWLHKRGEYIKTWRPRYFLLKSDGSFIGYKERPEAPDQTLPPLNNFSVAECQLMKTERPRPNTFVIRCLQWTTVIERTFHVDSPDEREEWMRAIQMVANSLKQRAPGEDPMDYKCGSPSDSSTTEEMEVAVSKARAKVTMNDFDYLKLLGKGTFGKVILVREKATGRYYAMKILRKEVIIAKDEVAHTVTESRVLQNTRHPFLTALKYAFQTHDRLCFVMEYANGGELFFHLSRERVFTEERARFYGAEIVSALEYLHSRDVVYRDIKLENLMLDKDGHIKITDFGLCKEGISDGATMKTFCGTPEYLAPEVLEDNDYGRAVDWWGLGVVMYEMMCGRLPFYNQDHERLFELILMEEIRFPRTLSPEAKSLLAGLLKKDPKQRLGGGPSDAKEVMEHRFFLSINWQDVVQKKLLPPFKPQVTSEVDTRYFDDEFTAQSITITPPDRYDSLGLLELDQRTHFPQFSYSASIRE

[3] = biological target: Tyrosine-protein kinase Blk (Homo sapiens) (UniProt P51451); test: Inhibition of human BLK assessed as remaining activity at 1 uM by ATP-competition binding assay relative to control; in short: as §1
Tyrosine-protein kinase Blk (Homo sapiens), sequence (P51451 2-505 limits assumed): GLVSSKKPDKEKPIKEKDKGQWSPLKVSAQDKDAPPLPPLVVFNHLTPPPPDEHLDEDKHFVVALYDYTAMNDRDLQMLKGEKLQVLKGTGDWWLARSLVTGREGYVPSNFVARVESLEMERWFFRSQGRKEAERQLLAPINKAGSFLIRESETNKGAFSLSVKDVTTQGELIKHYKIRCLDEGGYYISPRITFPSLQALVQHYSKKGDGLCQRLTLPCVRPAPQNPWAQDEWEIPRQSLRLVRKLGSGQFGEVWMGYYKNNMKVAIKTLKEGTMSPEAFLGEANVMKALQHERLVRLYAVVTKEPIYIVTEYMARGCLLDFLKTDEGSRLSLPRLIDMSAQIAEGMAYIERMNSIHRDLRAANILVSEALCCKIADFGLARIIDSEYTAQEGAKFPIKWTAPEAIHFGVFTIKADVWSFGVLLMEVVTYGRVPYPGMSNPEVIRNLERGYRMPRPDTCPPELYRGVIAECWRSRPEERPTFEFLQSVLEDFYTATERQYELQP

[4] = biological target: Casein kinase I isoform alpha-like (Homo sapiens) (UniProt Q8N752); test: Inhibition of human CSNK1A1L assessed as remaining activity at 1 uM by ATP-competition binding assay relative to control; in short: as §1
Casein kinase I isoform alpha-like (Homo sapiens), sequence (Q8N752 whole entry, canonical isoform): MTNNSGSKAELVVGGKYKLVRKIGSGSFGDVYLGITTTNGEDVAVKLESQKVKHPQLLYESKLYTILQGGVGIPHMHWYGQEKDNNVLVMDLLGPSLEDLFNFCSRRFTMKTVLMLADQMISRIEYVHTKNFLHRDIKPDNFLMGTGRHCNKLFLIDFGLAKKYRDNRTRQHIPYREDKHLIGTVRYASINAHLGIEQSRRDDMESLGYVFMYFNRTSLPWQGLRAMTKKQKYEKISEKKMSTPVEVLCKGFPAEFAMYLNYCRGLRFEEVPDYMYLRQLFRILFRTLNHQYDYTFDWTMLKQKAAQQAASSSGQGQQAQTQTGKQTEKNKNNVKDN

[5] = biological target: Casein kinase I isoform gamma-3 (Homo sapiens) (UniProt Q9Y6M4); test: Inhibition of human CSNK1G3 assessed as remaining activity at 1 uM by ATP-competition binding assay relative to control; in short: as §1
[6] = biological target: Serine/threonine-protein kinase 17B (Homo sapiens) (UniProt O94768); test: Inhibition of human DRAK2 assessed as remaining activity at 1 uM by ATP-competition binding assay relative to control; in short: as §1
Serine/threonine-protein kinase 17B (Homo sapiens), sequence (O94768 whole entry): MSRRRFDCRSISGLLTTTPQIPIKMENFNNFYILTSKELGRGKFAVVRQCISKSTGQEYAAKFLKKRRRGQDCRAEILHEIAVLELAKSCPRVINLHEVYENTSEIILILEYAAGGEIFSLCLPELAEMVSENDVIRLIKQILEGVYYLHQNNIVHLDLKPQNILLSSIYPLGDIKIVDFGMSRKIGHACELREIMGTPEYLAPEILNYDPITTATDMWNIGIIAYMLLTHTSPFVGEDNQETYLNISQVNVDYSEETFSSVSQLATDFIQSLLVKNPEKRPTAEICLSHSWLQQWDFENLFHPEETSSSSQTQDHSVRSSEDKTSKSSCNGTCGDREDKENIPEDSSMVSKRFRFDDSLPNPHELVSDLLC

[7] = biological target: Receptor tyrosine-protein kinase erbB-2 (Homo sapiens) (UniProt P04626); test: Inhibition of human ERBB2 assessed as remaining activity at 1 uM by ATP-competition binding assay relative to control
In short: (§2)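 Single-point profiling at 1μM in an ATP-site-dependent competition binding assay across a panel of 395 human kinases, including mutant forms. The read-out is kinase binding signal in the presence of test agent, expressed as inhibition relative to the control signal. This screen assessed noncovalent binding interactions.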

[8] = system: Receptor-type tyrosine-protein kinase FLT3 (Homo sapiens), P36888 [D835H]; test: Inhibition of human FLT3 D835H mutant assessed as remaining activity at 1 uM by ATP-competition binding assay relative to control; in short: as §2
[9] = system: Epidermal growth factor receptor (Homo sapiens), P00533 [L861Q]; test: Inhibition of human EGFR L861Q mutant assessed as remaining activity at 1 uM by ATP-competition binding assay relative to control
In short: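 KINOMEscan ATP-site-dependent competition binding assay across a 395-kinase human panel including mutants; compound tested at 1μM; binding expressed relative to control signal.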

[10] = system: Mast/stem cell growth factor receptor Kit (Homo sapiens), P10721 [D816V]; test: Inhibition of human KIT D816V mutant assessed as remaining activity at 1 uM by ATP-competition binding assay relative to control; in short: as §2
[11] = biological target: Tyrosine-protein kinase Lck (Homo sapiens) (UniProt P06239); test: Inhibition of human LCK assessed as remaining activity at 1 uM by ATP-competition binding assay relative to control; in short: as §2
Tyrosine-protein kinase Lck (Homo sapiens), sequence (P06239 2-509 limits assumed): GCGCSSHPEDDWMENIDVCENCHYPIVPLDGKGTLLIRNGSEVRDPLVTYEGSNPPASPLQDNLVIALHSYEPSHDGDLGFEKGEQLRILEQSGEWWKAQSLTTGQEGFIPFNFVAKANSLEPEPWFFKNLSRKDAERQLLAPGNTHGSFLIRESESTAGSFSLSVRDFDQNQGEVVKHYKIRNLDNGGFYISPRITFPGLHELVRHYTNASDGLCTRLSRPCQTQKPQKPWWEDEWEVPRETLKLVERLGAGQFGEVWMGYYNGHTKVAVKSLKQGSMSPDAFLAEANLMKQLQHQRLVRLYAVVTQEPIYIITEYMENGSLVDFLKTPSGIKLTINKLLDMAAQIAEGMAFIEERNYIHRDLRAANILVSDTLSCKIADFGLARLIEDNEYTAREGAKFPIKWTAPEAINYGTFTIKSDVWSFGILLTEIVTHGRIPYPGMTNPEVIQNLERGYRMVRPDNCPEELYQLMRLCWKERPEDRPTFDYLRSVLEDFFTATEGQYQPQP

[12] = biological target: Mitogen-activated protein kinase kinase kinase 13 (Homo sapiens) (UniProt O43283); test: Inhibition of human LZK assessed as remaining activity at 1 uM by ATP-competition binding assay relative to control; in short: as §2
Mitogen-activated protein kinase kinase kinase 13 (Homo sapiens), sequence (O43283 whole entry): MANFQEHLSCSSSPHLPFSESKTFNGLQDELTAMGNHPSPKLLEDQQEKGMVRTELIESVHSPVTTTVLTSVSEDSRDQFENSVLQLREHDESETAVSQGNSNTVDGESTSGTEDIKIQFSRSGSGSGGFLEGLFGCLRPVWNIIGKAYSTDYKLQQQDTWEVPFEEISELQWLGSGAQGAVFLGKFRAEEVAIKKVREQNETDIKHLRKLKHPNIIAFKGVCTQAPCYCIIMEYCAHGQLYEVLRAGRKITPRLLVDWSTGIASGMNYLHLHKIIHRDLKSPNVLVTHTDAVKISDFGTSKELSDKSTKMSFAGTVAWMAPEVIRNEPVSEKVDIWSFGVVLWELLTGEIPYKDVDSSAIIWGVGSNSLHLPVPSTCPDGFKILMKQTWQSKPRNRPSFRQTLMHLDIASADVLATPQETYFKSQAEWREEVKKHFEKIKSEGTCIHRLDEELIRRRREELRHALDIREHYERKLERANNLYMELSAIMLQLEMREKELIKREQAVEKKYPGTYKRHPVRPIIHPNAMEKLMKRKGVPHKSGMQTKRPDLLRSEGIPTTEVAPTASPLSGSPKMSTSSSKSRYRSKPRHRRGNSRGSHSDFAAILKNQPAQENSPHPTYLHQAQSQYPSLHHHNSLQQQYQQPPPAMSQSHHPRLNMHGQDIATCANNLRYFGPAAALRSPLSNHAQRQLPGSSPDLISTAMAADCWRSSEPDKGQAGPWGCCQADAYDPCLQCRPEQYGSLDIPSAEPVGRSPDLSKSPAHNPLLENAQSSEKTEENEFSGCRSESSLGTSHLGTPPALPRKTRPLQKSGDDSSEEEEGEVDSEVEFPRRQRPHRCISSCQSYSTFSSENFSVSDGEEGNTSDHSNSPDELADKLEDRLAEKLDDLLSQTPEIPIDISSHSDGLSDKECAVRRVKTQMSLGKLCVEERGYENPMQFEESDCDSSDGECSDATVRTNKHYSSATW

[13] = biological target: Maternal embryonic leucine zipper kinase (Homo sapiens) (UniProt Q14680); test: Inhibition of human MELK assessed as remaining activity at 1 uM by ATP-competition binding assay relative to control; in short: as §2
[14] = biological target: Tyrosine-protein kinase Mer (Homo sapiens) (UniProt Q12866); test: Inhibition of human MERTK assessed as remaining activity at 1 uM by ATP-competition binding assay relative to control; in short: as §2
[15] = biological target: Mitogen-activated protein kinase kinase kinase 11 (Homo sapiens) (UniProt Q16584); test: Inhibition of human MLK3 assessed as remaining activity at 1 uM by ATP-competition binding assay relative to control; in short: as §2
[16] = biological target: Serine/threonine-protein kinase 26 (Homo sapiens) (UniProt Q9P289); test: Inhibition of human MST4 assessed as remaining activity at 1 uM by ATP-competition binding assay relative to control; in short: as §2
Serine/threonine-protein kinase 26 (Homo sapiens), sequence (Q9P289 2-416 limits assumed): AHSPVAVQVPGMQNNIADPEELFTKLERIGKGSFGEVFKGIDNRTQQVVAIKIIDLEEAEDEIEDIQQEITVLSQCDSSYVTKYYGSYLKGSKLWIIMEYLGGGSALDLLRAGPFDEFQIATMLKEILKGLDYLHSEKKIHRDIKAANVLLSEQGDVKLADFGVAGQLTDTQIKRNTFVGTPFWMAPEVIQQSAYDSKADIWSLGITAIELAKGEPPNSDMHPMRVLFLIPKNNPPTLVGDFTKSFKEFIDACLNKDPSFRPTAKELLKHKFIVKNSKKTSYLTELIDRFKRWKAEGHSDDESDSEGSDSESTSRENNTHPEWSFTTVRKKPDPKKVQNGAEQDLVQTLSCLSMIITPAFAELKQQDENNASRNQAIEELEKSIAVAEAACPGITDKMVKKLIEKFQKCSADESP

[17] = biological target: Cyclin-dependent kinase 15 (Homo sapiens) (UniProt Q96Q40); test: Inhibition of human PFTAIRE2 assessed as remaining activity at 1 uM by ATP-competition binding assay relative to control; in short: as §2
Cyclin-dependent kinase 15 (Homo sapiens), sequence (Q96Q40 whole entry): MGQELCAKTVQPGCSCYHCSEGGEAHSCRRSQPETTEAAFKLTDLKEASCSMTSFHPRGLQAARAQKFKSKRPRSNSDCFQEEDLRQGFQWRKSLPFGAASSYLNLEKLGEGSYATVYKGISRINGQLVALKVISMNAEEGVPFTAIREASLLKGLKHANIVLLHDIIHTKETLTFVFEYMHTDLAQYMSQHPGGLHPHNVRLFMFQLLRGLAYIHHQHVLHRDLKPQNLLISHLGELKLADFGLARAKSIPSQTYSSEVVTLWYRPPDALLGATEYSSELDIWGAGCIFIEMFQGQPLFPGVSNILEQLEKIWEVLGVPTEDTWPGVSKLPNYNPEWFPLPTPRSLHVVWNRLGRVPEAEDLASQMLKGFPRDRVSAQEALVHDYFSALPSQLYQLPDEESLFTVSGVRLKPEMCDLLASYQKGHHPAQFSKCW

[18] = biological target: cAMP-dependent protein kinase catalytic subunit beta (Homo sapiens) (UniProt P22694); test: Inhibition of human PKAC-beta assessed as remaining activity at 1 uM by ATP-competition binding assay relative to control
In short: (§3)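 Single-concentration (1 μM) screen in an ATP-site-dependent competition binding assay (KINOMEscan, outsourced) covering 395 human kinases, mutants included. Non-covalent binding was read as the remaining signal relative to the control signal.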

[19] = biological target: Serine/threonine-protein kinase N2 (Homo sapiens) (UniProt Q16513); test: Inhibition of human PKN2 assessed as remaining activity at 1 uM by ATP-competition binding assay relative to control; in short: as §3
[20] = system: Proto-oncogene tyrosine-protein kinase receptor Ret (Homo sapiens), P07949 [M918T]; test: Inhibition of human RET M918T assessed as remaining activity at 1 uM by ATP-competition binding assay relative to control; in short: as §3
[21] = biological target: Ribosomal protein S6 kinase alpha-5 (Homo sapiens) (UniProt O75582); test: Inhibition of human RPS6KA5 assessed as remaining activity at 1 uM by ATP-competition binding assay relative to control; in short: as §3
Ribosomal protein S6 kinase alpha-5 (Homo sapiens), sequence (O75582 whole entry, looked up): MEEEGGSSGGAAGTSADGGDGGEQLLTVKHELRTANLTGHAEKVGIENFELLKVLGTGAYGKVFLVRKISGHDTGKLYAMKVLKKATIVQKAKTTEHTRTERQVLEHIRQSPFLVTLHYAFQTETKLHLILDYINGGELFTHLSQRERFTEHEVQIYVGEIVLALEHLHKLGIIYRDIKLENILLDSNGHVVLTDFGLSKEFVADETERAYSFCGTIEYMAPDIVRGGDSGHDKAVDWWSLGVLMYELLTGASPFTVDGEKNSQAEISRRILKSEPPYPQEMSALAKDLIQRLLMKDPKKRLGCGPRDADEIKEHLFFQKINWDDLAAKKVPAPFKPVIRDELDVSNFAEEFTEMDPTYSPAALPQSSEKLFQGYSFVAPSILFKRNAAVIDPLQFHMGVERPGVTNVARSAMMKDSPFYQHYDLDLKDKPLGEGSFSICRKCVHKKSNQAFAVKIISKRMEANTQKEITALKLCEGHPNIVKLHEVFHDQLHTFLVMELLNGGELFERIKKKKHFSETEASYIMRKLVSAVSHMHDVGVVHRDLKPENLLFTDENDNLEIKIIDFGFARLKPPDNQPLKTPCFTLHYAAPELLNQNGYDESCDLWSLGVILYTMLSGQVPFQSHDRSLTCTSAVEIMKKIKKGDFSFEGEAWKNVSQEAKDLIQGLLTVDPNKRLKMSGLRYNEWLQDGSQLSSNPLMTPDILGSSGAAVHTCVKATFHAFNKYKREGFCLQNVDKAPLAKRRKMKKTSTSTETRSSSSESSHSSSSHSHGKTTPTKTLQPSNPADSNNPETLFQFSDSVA

[22] = biological target: SRSF protein kinase 1 (Homo sapiens) (UniProt Q96SB4); test: Inhibition of human SRPK1 assessed as remaining activity at 1 uM by ATP-competition binding assay relative to control; in short: as §3
[23] = biological target: Dual specificity protein kinase TTK (Homo sapiens) (UniProt P33981); test: Inhibition of human TTK assessed as remaining activity at 1 uM by ATP-competition binding assay relative to control; in short: as §3
[24] = Antitumor activity against human CLL mononuclear cells xenografted NSG mouse assessed as reduction in the phosphorylation of PLCgamma2 at 0.3 mg/ml preadministered with compound via drinking water and measured after 3 weeks by flow cytometry analysis relative to control; assay type: functional, CLL mononuclear cell; parameters: scale not given: the % may be the effect or the level left
In short: (§4)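 Primary CLL patient mononuclear cells (1 × 10^8 per mouse) engrafted into NSG mice on day 0 after busulfan priming on day −1. Vehicle or drug was given in drinking water from day −1. Mice were killed 3 weeks after engraftment; spleens homogenized, filtered and RBC-lysed; whole blood collected. Six patients, 2–5 mice per patient; paired t-test per patient.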

[25] = Antitumor activity against human CLL mononuclear cells xenografted NSG mouse assessed as inhibition in the phosphorylation of ERK at 0.3 mg/ml preadministered with compound via drinking water and measured after 3 weeks by flow cytometry analysis relative to control; assay type: functional; conditions: CLL mononuclear cell, 504 h; in short: as §4
[26] = Antileukemic activity against human CLL mononuclear cells xenografted NSG mouse assessed as change in blood cells at 0.16 mg/ml preadministered with compound via drinking water and measured after 3 weeks by flow cytometry analysis relative to control; assay type: functional, CLL mononuclear cell; in short: as §4

SMILES: CC#CC(=O)N1CCC[C@H]1c1nc(-c2ccc(C(=O)Nc3ccccn3)cc2)c2c(N)nccn12 [ACALABRUTINIB]
- Activity [1]: 76%
- Activity [2]: 100%
- Activity [3]: 61%
- Activity [4]: 92%
- Activity [5]: 100%
- Activity [6]: 88%
- Activity [7]: 2.1%
- Activity [8]: 86%
- Activity [9]: 84%
- Activity [10]: 83%
- Activity [11]: 90%
- Activity [12]: 83%
- Activity [13]: 76%
- Activity [14]: 77%
- Activity [15]: 94%
- Activity [16]: 91%
- Activity [17]: 76%
- Activity [18]: 88%
- Activity [19]: 86%
- Activity [20]: 71%
- Activity [21]: 84%
- Activity [22]: 67%
- Activity [23]: 91%
- Activity [24]: 68%
- inhibition in vivo at 300 µg/mL [25]: 79%
- Activity [26]: 76%
